Assay results taken from PMC7126014 (Fitoterapia, 2010).

What was measured:
[1] = system: human rotavirus (Wa-1 strain); assay: Antirotavirus activity by cytopathic effect; type: cell-based; conditions: for antiviral (antirotavirus) activity in words: non-cytotoxic concentrations; for IC50: human rotavirus, NA = no antiviral activity
How it was run: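 MA104 cells grown in 199 medium with 10% fetal bovine serum, penicillin G, streptomycin and amphotericin B at 37 °C, 5% CO2, were infected with human rotavirus Wa-1, which had been propagated in MA104 cells with trypsin (5 μg/ml) and titred as TCID50/ml. Test compound was dissolved in 1% DMSO in 199 medium and filter-sterilised. Read-out was cytopathic-effect inhibition. IC50 came from linear regression of concentration–effect curves, as the mean of three independent experiments.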

MA104 cells = assay: Cytotoxicity by microscopical cell morphology evaluation; type: cell-based; conditions: mean of three independent experiments
How it was run: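 Toxicity to MA104 cells was scored by microscopic assessment of cell morphology. Cells were grown in 199 medium with 10% fetal bovine serum and antibiotics at 37 °C in humidified 5% CO2. Test compound was dissolved in 1% DMSO in 199 medium and filtered at 0.22 μm. CC50 was estimated by linear regression of concentration–effect curves, as the mean of three independent experiments.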

O=c1c(O)c(-c2ccccc2O)oc2ccccc12 [compound 1]
antiviral (antirotavirus) activity in words [1]: did not grant antiviral activity
CC50 (MA104 cells; flavonols (Table 1)): 61.4 µM

O=c1c(O)c(-c2cccc(O)c2)oc2ccccc12 [compound 2]
IC50 ([1]; flavonols (Table 1)): 27.5 µM
CC50 (MA104 cells; flavonols (Table 1)): 61.4 µM

O=c1c(O)c(-c2ccc(O)cc2)oc2ccccc12 [compound 3]
antiviral (antirotavirus) activity in words [1]: did not grant antiviral activity
CC50 (MA104 cells; flavonols (Table 1)): 61.4 µM

O=c1c(O)c(-c2ccc(O)c(O)c2)oc2ccccc12 [compound 4]
IC50 ([1]; flavonols (Table 1)): 14.4 µM
CC50 (MA104 cells; flavonols (Table 1)): 57.7 µM

O=c1c(O)c(-c2cc(O)ccc2O)oc2ccccc12 [compound 5]
antiviral (antirotavirus) activity in words [1]: did not grant antiviral activity
CC50 (MA104 cells; flavonols (Table 1)): 57.7 µM

O=c1c(O)c(-c2cc(O)c(O)c(O)c2)oc2ccccc12 [compound 6]
IC50 ([1]; flavonols (Table 1)): 18.2 µM
CC50 (MA104 cells; flavonols (Table 1)): 27.2 µM

COc1ccc(-c2oc3ccccc3c(=O)c2O)cc1 [compound 7]
antiviral (antirotavirus) activity in words [1]: antiviral action was not observed
CC50 (MA104 cells; flavonols (Table 1)): 29.1 µM

COc1ccccc1-c1oc2ccccc2c(=O)c1O [compound 8]
antiviral (antirotavirus) activity in words [1]: antiviral action was not observed
CC50 (MA104 cells; flavonols (Table 1)): 44.7 µM

COc1ccc(-c2oc3ccccc3c(=O)c2O)c(OC)c1 [compound 9]
IC50 ([1]; flavonols (Table 1)): 26.2 µM
CC50 (MA104 cells; flavonols (Table 1)): 52.3 µM

COc1ccc(-c2oc3ccccc3c(=O)c2O)cc1OC [compound 10]
IC50 ([1]; flavonols (Table 1)): 13.1 µM
CC50 (MA104 cells; flavonols (Table 1)): 52.3 µM

COc1cc(-c2oc3ccccc3c(=O)c2O)cc(OC)c1OC [compound 11]
IC50 ([1]; flavonols (Table 1)): 11.9 µM
CC50 (MA104 cells; flavonols (Table 1)): 47.5 µM

COc1ccc(-c2oc3ccccc3c(=O)c2O)c(OC)c1OC [compound 12]
IC50 ([1]; flavonols (Table 1)): 6.09 µM
CC50 (MA104 cells; flavonols (Table 1)): 23.8 µM

O=c1c(O)c(-c2ccc(OCc3ccccc3)cc2)oc2ccccc12 [compound 13]
IC50 ([1]; flavonols (Table 1)): 3.78 µM
antiviral (antirotavirus) activity in words [1]: considerable antirotavirus action
CC50 (MA104 cells; flavonols (Table 1)): 22.7 µM

CCOc1cccc(-c2oc3ccccc3c(=O)c2O)c1 [compound 14]
CC50 (MA104 cells; flavonols (Table 1)): 111 µM

CCOc1ccccc1-c1oc2ccccc2c(=O)c1O [compound 15]
CC50 (MA104 cells; flavonols (Table 1)): 111 µM

CCOc1ccc(-c2oc3ccccc3c(=O)c2O)c(OCC)c1 [compound 16]
CC50 (MA104 cells; flavonols (Table 1)): 47.8 µM

CCOc1ccc(OCC)c(-c2oc3ccccc3c(=O)c2O)c1 [compound 17]
IC50 ([1]; flavonols (Table 1)): 12 µM
CC50 (MA104 cells; flavonols (Table 1)): 23.9 µM

CCOc1ccc(-c2oc3ccccc3c(=O)c2O)cc1OCC [compound 18]
IC50 ([1]; flavonols (Table 1)): 7.97 µM
antiviral (antirotavirus) activity in words [1]: promising antiviral activity
CC50 (MA104 cells; flavonols (Table 1)): 47.8 µM

O=c1c(O)c(-c2ccccc2OCc2ccccc2)oc2ccccc12 [compound 19]
IC50 ([1]; flavonols (Table 1)): 7.55 µM
antiviral (antirotavirus) activity in words [1]: considerable antirotavirus action
CC50 (MA104 cells; flavonols (Table 1)): 45.3 µM

CCc1ccc(-c2oc3ccccc3c(=O)c2O)cc1 [compound 21]
IC50 ([1]; flavonols (Table 1)): 3.64 µM
antiviral (antirotavirus) activity in words [1]: Antiviral activity was provided
CC50 (MA104 cells; flavonols (Table 1)): 14.7 µM

CCCCOc1cccc(-c2oc3ccccc3c(=O)c2O)c1 [compound 22]
IC50 ([1]; flavonols (Table 1)): 6.12 µM
CC50 (MA104 cells; flavonols (Table 1)): 25.1 µM

CCCCOc1ccccc1-c1oc2ccccc2c(=O)c1O [compound 23]
IC50 ([1]; flavonols (Table 1)): 75.4 µM
CC50 (MA104 cells; flavonols (Table 1)): 302 µM

CCCCOc1ccc(-c2oc3ccccc3c(=O)c2O)cc1 [compound 24]
IC50 ([1]; flavonols (Table 1)): 40.6 µM
CC50 (MA104 cells; flavonols (Table 1)): 201 µM

CCCCOc1ccc(-c2oc3ccccc3c(=O)c2O)cc1OCCCC [compound 25]
IC50 ([1]; flavonols (Table 1)): 6.8 µM
antiviral (antirotavirus) activity in words [1]: higher activity
CC50 (MA104 cells; flavonols (Table 1)): 40.8 µM

CCCCOc1ccc(-c2oc3ccccc3c(=O)c2O)c(OCCCC)c1 [compound 26]
IC50 ([1]; flavonols (Table 1)): 10.2 µM
CC50 (MA104 cells; flavonols (Table 1)): 40.8 µM

O=c1c(O)c(-c2ccccc2)oc2cc(O)ccc12 [compound 27]
IC50 ([1]; flavonols (Table 1)): 15.7 µM
CC50 (MA104 cells; flavonols (Table 1)): 61.4 µM

O=c1c(O)c(-c2ccc(O)c(O)c2)oc2cc(O)cc(O)c12 [compound 28]
antiviral (antirotavirus) activity in words [1]: antiviral activity was not observed
CC50 (MA104 cells; flavonols (Table 1)): 103 µM

COc1ccc2oc(-c3ccccc3)c(O)c(=O)c2c1 [compound 29]
CC50 (MA104 cells; flavonols (Table 1)): 29.1 µM

COc1ccc2c(=O)c(O)c(-c3ccccc3)oc2c1 [compound 30]
CC50 (MA104 cells; flavonols (Table 1)): 29.1 µM

COc1ccc(-c2oc3cccc(OC)c3c(=O)c2O)cc1 [compound 31]
IC50 ([1]; flavonols (Table 1)): 4.69 µM
CC50 (MA104 cells; flavonols (Table 1)): 26.2 µM

COc1ccc(-c2oc3ccc(OC)cc3c(=O)c2O)cc1 [compound 32]
IC50 ([1]; flavonols (Table 1)): 17.4 µM
CC50 (MA104 cells; flavonols (Table 1)): 105 µM

COc1ccc(-c2oc3cc(OC)ccc3c(=O)c2O)cc1 [compound 33]
IC50 ([1]; flavonols (Table 1)): 6.37 µM
CC50 (MA104 cells; flavonols (Table 1)): 26.2 µM

COc1ccc(-c2oc3cc(OC)ccc3c(=O)c2O)c(OC)c1 [compound 34]
IC50 ([1]; flavonols (Table 1)): 11.8 µM
CC50 (MA104 cells; flavonols (Table 1)): 47.4 µM

CCOc1ccc2c(=O)c(O)c(-c3ccccc3)oc2c1 [compound 35]
CC50 (MA104 cells; flavonols (Table 1)): 111 µM

CCOc1ccc(-c2oc3cc(OCC)ccc3c(=O)c2O)cc1 [compound 36]
IC50 ([1]; flavonols (Table 1)): 12 µM
antiviral (antirotavirus) activity in words [1]: antiviral activity was detected
CC50 (MA104 cells; flavonols (Table 1)): 47.8 µM

CCOc1cccc(-c2oc3cc(OCC)ccc3c(=O)c2O)c1 [compound 37]
IC50 ([1]; flavonols (Table 1)): 7.97 µM
antiviral (antirotavirus) activity in words [1]: antiviral activity was detected
CC50 (MA104 cells; flavonols (Table 1)): 47.8 µM

CCCCOc1ccc2c(=O)c(O)c(-c3ccccc3)oc2c1 [compound 38]
IC50 ([1]; flavonols (Table 1)): 8.38 µM
antiviral (antirotavirus) activity in words [1]: Antiviral activity was provided
CC50 (MA104 cells; flavonols (Table 1)): 50.3 µM

O=c1c(O)c(-c2ccc(OCc3ccccc3)cc2)oc2cc(OCc3ccccc3)ccc12 [compound 39]
IC50 ([1]; flavonols (Table 1)): 17.3 µM
antiviral (antirotavirus) activity in words [1]: Antiviral activity was provided
CC50 (MA104 cells; flavonols (Table 1)): 69.3 µM

COc1c(OC)c(O)c2c(=O)cc(-c3ccc(O)cc3)oc2c1OC [compound 40]
IC50 ([1]; flavones (Table 2)): 7.56 µM
CC50 (MA104 cells; flavones (Table 2)): 22.7 µM

COc1c(-c2ccc(O)c(O)c2)oc2cc(O)cc(O)c2c1=O [compound 43]
IC50 ([1]; flavones (Table 2)): 12.3 µM
antiviral (antirotavirus) activity in words [1]: conferred an antiviral activity
CC50 (MA104 cells; flavones (Table 2)): 49.3 µM

C[C@@H]1O[C@@H](Oc2c(-c3ccc(O)c(O)c3)oc3cc(O)cc(O)c3c2=O)[C@H](O)[C@H](O)[C@H]1O [compound 44]
antiviral (antirotavirus) activity in words [1]: did not provide antiviral activity
CC50 (MA104 cells; flavones (Table 2)): 69.6 µM

O=c1c(OS(=O)(=O)O)c(-c2ccc(O)c(O)c2)oc2cc(O)cc(O)c12 [compound 47]
IC50 ([1]; flavones (Table 2)): 10.2 µM
antiviral (antirotavirus) activity in words [1]: conferred an antiviral activity
CC50 (MA104 cells; flavones (Table 2)): 40.9 µM

COc1ccc(-c2cc(=O)c3cc(OCc4ccccc4)ccc3o2)cc1 [compound 48]
antiviral (antirotavirus) activity in words [1]: antiviral activity was not shown
CC50 (MA104 cells; flavones (Table 2)): 21.8 µM

COc1ccc(-c2cc(=O)c3c(OC)c(OC)c(OC)c(OC)c3o2)cc1 [compound 49]
IC50 ([1]; flavones (Table 2)): 28.2 µM
CC50 (MA104 cells; flavones (Table 2)): 168 µM

COc1ccc(-c2cc(=O)c3c(O)cc(OC)cc3o2)cc1 [compound 50]
IC50 ([1]; flavones (Table 2)): 13.1 µM
CC50 (MA104 cells; flavones (Table 2)): 52.4 µM

COc1ccc(-c2cc(=O)c3c(O)c(OC)c(OC)c(OC)c3o2)cc1 [compound 51]
IC50 ([1]; flavones (Table 2)): 7.26 µM
CC50 (MA104 cells; flavones (Table 2)): 43.6 µM

COc1ccc(-c2cc(=O)c3c(O)c(OC)c(OC)cc3o2)cc1 [compound 52]
IC50 ([1]; flavones (Table 2)): 15.6 µM
CC50 (MA104 cells; flavones (Table 2)): 23.8 µM

COc1ccc(-c2cc(=O)c3c(OC)c(OC)c(OC)cc3o2)cc1OC [compound 54]
IC50 ([1]; flavones (Table 2)): 6.98 µM
CC50 (MA104 cells; flavones (Table 2)): 41.9 µM

COc1ccc(-c2cc(=O)c3c(OC)c(OC)c(OC)c(OC)c3o2)cc1OC [compound 55]
antiviral (antirotavirus) activity in words [1]: antiviral effect was not shown
CC50 (MA104 cells; flavones (Table 2)): 38.8 µM

COc1ccc(-c2oc3c(OC)c(OC)c(OC)c(OC)c3c(=O)c2OC)cc1OC [compound 57]
IC50 ([1]; flavones (Table 2)): 18 µM
antiviral (antirotavirus) activity in words [1]: weak antirotavirus activity
CC50 (MA104 cells; flavones (Table 2)): 36.1 µM

COc1cc(-c2oc3c(OC)c(OC)cc(O)c3c(=O)c2OC)ccc1O [compound 59]
IC50 ([1]; flavones (Table 2)): 6.95 µM
CC50 (MA104 cells; flavones (Table 2)): 41.7 µM

COc1ccc(-c2oc3c(OC)c(OC)c(OC)c(O)c3c(=O)c2OC)cc1O [compound 60]
IC50 ([1]; flavones (Table 2)): 77.2 µM
CC50 (MA104 cells; flavones (Table 2)): 77.2 µM

quercetrin [compound 46]
antiviral (antirotavirus) activity in words [1]: did not provide antiviral activity
CC50 (MA104 cells; flavones (Table 2)): 27.2 µM
